≈ marks a conversion by molar mass, not a printed value.
Experiments:
[1] = tested on: Staphylococcus aureus; assay: Antibacterial activity against methicillin-resistant Staphylococcus aureus USA1100 assessed as inhibition of visible growth by broth microdilution method; format: functional
[2] = tested on: HeLa; assay: Cytotoxicity against human HeLa cells assessed as cell viability at 11 ug/ml by MTS assay; format: cell-based
[3] = tested on: Staphylococcus aureus; assay: Antibacterial activity against methicillin-resistant Staphylococcus aureus USA500 assessed as inhibition of visible growth by broth microdilution method; format: functional
[4] = tested on: Staphylococcus aureus; assay: Antibacterial activity against methicillin-resistant Staphylococcus aureus NRS119 assessed as inhibition of visible growth by broth microdilution method; format: functional
[5] = tested on: Staphylococcus aureus; assay: Antibacterial activity against vancomycin-resistant Staphylococcus aureus assessed as inhibition of visible growth by broth microdilution method; format: functional
[6] = tested on: Staphylococcus aureus; assay: Antibacterial activity against vancomycin-intermediate Staphylococcus aureus ATCC 700699 assessed as inhibition of visible growth by broth microdilution method; format: functional
[7] = tested on: Staphylococcus aureus; assay: Antibacterial activity against vancomycin-intermediate Staphylococcus aureus HIP07256 assessed as inhibition of visible growth by broth microdilution method; format: functional
[8] = tested on: Staphylococcus aureus; assay: Antibacterial activity against methicillin-resistant Staphylococcus aureus NRS107 assessed as inhibition of visible growth by broth microdilution method; format: functional
[9] = tested on: Staphylococcus aureus; assay: Antibacterial activity against methicillin-resistant Staphylococcus aureus USA300 assessed as inhibition of visible growth by broth microdilution method; format: functional
[10] = tested on: Staphylococcus aureus; assay: Antibacterial activity against methicillin-resistant Staphylococcus aureus ATCC 43300 assessed as inhibition of visible growth by broth microdilution method; format: functional
[11] = tested on: Staphylococcus aureus; assay: Antibacterial activity against methicillin-resistant Staphylococcus aureus USA100 assessed as inhibition of visible growth by broth microdilution method; format: functional
[12] = tested on: Staphylococcus aureus; assay: Antibacterial activity against vancomycin-intermediate Staphylococcus aureus LIM 3 assessed as inhibition of visible growth by broth microdilution method; format: functional
[13] = tested on: Staphylococcus aureus; assay: Antibacterial activity against methicillin-resistant Staphylococcus aureus USA200 assessed as inhibition of visible growth by broth microdilution method; format: functional
[14] = tested on: Staphylococcus aureus; assay: Antibacterial activity against methicillin-resistant Staphylococcus aureus NRS108 assessed as inhibition of visible growth by broth microdilution method; format: functional
[15] = tested on: Staphylococcus aureus; assay: Antibacterial activity against methicillin-resistant Staphylococcus aureus NRS194 assessed as inhibition of visible growth by broth microdilution method; format: functional
[16] = tested on: Staphylococcus aureus; assay: Antibacterial activity against methicillin-resistant Staphylococcus aureus USA400 assessed as inhibition of visible growth by broth microdilution method; format: functional
[17] = tested on: Staphylococcus aureus; assay: Antibacterial activity against methicillin-resistant Staphylococcus aureus USA800 assessed as inhibition of visible growth by broth microdilution method; format: functional
[18] = tested on: Staphylococcus aureus; assay: Antibacterial activity against methicillin-resistant Staphylococcus aureus USA700 assessed as inhibition of visible growth by broth microdilution method; format: functional
[19] = tested on: Staphylococcus aureus; assay: Antibacterial activity against methicillin-resistant Staphylococcus aureus USA1000 assessed as inhibition of visible growth by broth microdilution method; format: functional
[20] = tested on: Staphylococcus aureus; assay: Bactericidal activity against methicillin-resistant Staphylococcus aureus USA300 assessed as time required to complete elimination of bacteria by 3-log10 by time-kill assay; format: functional
In short: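 Viable counts (CFU) followed over a 12-hour window; endpoint is a 3-log10 fall in CFU.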

[21] = Aqueous solubility of compound in phosphate buffer assessed as solubility limit after 2 hrs by turbidity analysis; format: physicochemical

Structure (SMILES)	MIC [1]	Activity [2]	MIC [3]	MIC [4]	MIC [5]	MIC [6]	MIC [7]	MIC [8]	MIC [9]	MIC [10]	MIC [11]	MIC [12]	MIC [13]	MIC [14]	MIC [15]	MIC [16]	MIC [17]	MIC [18]	MIC [19]	Time [20]	further results
C/C(=N\NC(=N)N)c1sc(-c2ccc(C(C)(C)C)cc2)nc1C	1.9 µg/mL (≈ 5.77 µM)	Non-toxic	1.3 µg/mL (≈ 3.95 µM)	1.9 µg/mL (≈ 5.77 µM)	1.6 µg/mL (≈ 4.86 µM)	1.6 µg/mL (≈ 4.86 µM)	1.9 µg/mL (≈ 5.77 µM)	1 µg/mL (≈ 3.04 µM)	1.3 µg/mL (≈ 3.95 µM)	1.9 µg/mL (≈ 5.77 µM)	1.3 µg/mL (≈ 3.95 µM)	1.6 µg/mL (≈ 4.86 µM)	2.6 µg/mL (≈ 7.89 µM)	1.9 µg/mL (≈ 5.77 µM)	2.6 µg/mL (≈ 7.89 µM)	1.9 µg/mL (≈ 5.77 µM)	1.3 µg/mL (≈ 3.95 µM)	–	–	–	–
C/C(=N\NC(=N)N)c1sc(-c2ccc3ccccc3c2)nc1C	–	Non-toxic	2.6 µg/mL (≈ 8.04 µM)	3.8 µg/mL (≈ 11.7 µM)	–	3.2 µg/mL (≈ 9.89 µM)	2.6 µg/mL (≈ 8.04 µM)	1.9 µg/mL (≈ 5.87 µM)	–	3.8 µg/mL (≈ 11.7 µM)	–	–	2.6 µg/mL (≈ 8.04 µM)	1.9 µg/mL (≈ 5.87 µM)	1.9 µg/mL (≈ 5.87 µM)	–	–	2.6 µg/mL (≈ 8.04 µM)	–	–	–
C/C(=N\NC(=N)N)c1sc(-c2ccc(C3=CCCCC3)cc2)nc1C	–	Non-toxic	1 µg/mL (≈ 2.83 µM)	0.6 µg/mL (≈ 1.7 µM)	1.2 µg/mL (≈ 3.39 µM)	0.5 µg/mL (≈ 1.41 µM)	0.8 µg/mL (≈ 2.26 µM)	0.6 µg/mL (≈ 1.7 µM)	1.2 µg/mL (≈ 3.39 µM)	1.2 µg/mL (≈ 3.39 µM)	1 µg/mL (≈ 2.83 µM)	0.8 µg/mL (≈ 2.26 µM)	1 µg/mL (≈ 2.83 µM)	1.7 µg/mL (≈ 4.81 µM)	0.8 µg/mL (≈ 2.26 µM)	–	0.8 µg/mL (≈ 2.26 µM)	1.2 µg/mL (≈ 3.39 µM)	0.8 µg/mL (≈ 2.26 µM)	–	–
C/C(=N\NC(=N)N)c1sc(-c2ccc(C3CCCCC3)cc2)nc1C	0.7 µg/mL (≈ 1.97 µM)	Non-toxic	0.9 µg/mL (≈ 2.53 µM)	0.7 µg/mL (≈ 1.97 µM)	1.5 µg/mL (≈ 4.22 µM)	0.7 µg/mL (≈ 1.97 µM)	0.7 µg/mL (≈ 1.97 µM)	0.6 µg/mL (≈ 1.69 µM)	0.7 µg/mL (≈ 1.97 µM)	1.5 µg/mL (≈ 4.22 µM)	0.7 µg/mL (≈ 1.97 µM)	0.5 µg/mL (≈ 1.41 µM)	1.2 µg/mL (≈ 3.38 µM)	1.5 µg/mL (≈ 4.22 µM)	0.7 µg/mL (≈ 1.97 µM)	0.7 µg/mL (≈ 1.97 µM)	0.7 µg/mL (≈ 1.97 µM)	1.5 µg/mL (≈ 4.22 µM)	0.9 µg/mL (≈ 2.53 µM)	6 h	–
COC(=O)[C@H]1[C@H]2C[C@@H]3c4[nH]c5cc(OC)ccc5c4CCN3C[C@H]2C[C@@H](OC(=O)c2cc(OC)c(OC)c(OC)c2)[C@@H]1OC [RESERPINE]	–	–	–	–	–	–	–	–	–	–	–	–	–	–	–	–	–	–	–	–	solubility kinetic at 2 h [21]: 31.3 µM (≈ 19.1 µg/mL)
CN[C@H](CC(C)C)C(=O)N[C@H]1C(=O)N[C@@H](CC(N)=O)C(=O)N[C@H]2C(=O)N[C@H]3C(=O)N[C@H](C(=O)N[C@H](C(=O)O)c4cc(O)cc(O)c4-c4cc3ccc4O)[C@H](O)c3ccc(c(Cl)c3)Oc3cc2cc(c3O[C@@H]2O[C@H](CO)[C@@H](O)[C@H](O)[C@H]2O[C@H]2C[C@](C)(N)[C@H](O)[C@H](C)O2)Oc2ccc(cc2Cl)[C@H]1O [VANCOMYCIN]	–	–	–	–	–	–	–	–	–	–	–	–	0.4 µg/mL (≈ 0.276 µM)	–	–	–	–	–	–	12 h	–

Reference: ChEMBL document CHEMBL3124870, “Discovery and characterization of potent thiazoles versus methicillin- and vancomycin-resistant Staphylococcus aureus” (J Med Chem, 2014)
